Assay results collected from several papers.
Protocols differ between the studies behind these lines.
Target: Activin receptor type-1 (ACVR1, Homo sapiens, UniProt Q04771)
Sequence (Q04771 21-509, as in one of the studies): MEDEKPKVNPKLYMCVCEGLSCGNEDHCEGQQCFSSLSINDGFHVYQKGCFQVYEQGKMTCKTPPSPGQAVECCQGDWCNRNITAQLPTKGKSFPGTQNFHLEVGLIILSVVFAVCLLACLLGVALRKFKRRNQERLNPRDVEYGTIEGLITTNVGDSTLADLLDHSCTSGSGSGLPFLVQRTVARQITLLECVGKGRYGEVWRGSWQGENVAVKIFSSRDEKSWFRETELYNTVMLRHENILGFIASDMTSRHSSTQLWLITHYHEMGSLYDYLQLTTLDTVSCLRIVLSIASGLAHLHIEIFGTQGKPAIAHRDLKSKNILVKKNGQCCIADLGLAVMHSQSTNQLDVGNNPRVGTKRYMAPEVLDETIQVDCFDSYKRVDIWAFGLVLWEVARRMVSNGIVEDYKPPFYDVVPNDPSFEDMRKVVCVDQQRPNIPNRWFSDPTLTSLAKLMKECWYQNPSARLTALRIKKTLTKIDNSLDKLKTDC

With `O=C(c1ccc(Nc2nccc(-c3cc4ccccc4s3)n2)cc1)N1CCC(N2CCCC2)CC1` the remaining binding was 26% (binding, competition with immobilised ligand; 1 µM).
With `CN(c1nccc(-c2cnn3ncccc23)n1)C1CC1` the remaining binding was 93% (binding; 1 µM).
For `CNC(=O)[C@@H]1CC[C@@H](n2c(-c3ccc4cnccc4c3)nc3ccc(C(=O)NCc4cccc(C(N)=O)c4)cc32)C1`, the remaining binding was 46% (binding, competition with immobilised ligand; 1 µM).
For `O=C(c1ccc(Nc2ncc(Cl)c(-c3cc4ccccc4s3)n2)cc1)N1CCC(N2CCCC2)CC1`, the remaining binding was 69% (binding, competition with immobilised ligand; 1 µM).
`O=C(Nc1c[nH]nc1C(=O)NC1CCNCC1)c1cc(F)cc(F)c1` has a remaining binding of 100% (binding, competition with immobilised ligand; 1 µM).
The remaining binding of `Cc1cnc(Nc2ccc(C(=O)N3CCC(N4CCCC4)CC3)cc2)nc1-c1cc2ccccc2s1` is reported as 72% (binding, competition with immobilised ligand; 1 µM).
`CN(C)c1ncc(F)c(-c2cnn3ncccc23)n1` gave a remaining binding of 79% (binding; 1 µM).
`Nc1ncc2c(n1)-c1c([nH]c3ccc(C#CC4CC4)cc13)CCCC2` gave a remaining binding of 100% (binding, competition with immobilised ligand; 1 µM).
The remaining binding of `FC(F)(F)c1ccc2c(c1)nc(-c1cccnc1)n2C1CC1` is reported as 100% (cell-free assay, competition with immobilised ligand; 1 µM).
`C[C@@H]1CCN(c2nccc(-c3cnn4ncccc34)n2)C1` gave a remaining binding of 100% (binding; 1 µM).
`COc1cnc(Nc2cccc(S(N)(=O)=O)c2)nc1N1CCN(c2ccccc2)CC1` gave a remaining binding of 100% (binding, competition with immobilised ligand; 1 µM).
`O=C(O)[C@@H]1[C@@H](Cn2nnc3ccccc3c2=O)CC[C@H]1C(=O)c1ccc(OCCC2CCOCC2)cc1` has a remaining binding of 100% (cell-free assay, competition with immobilised ligand; 1 µM).
For `COc1ncc2cc3ccccc3nc2c1C#N`, the remaining binding was 100% (cell-free assay, competition with immobilised ligand; 5 µM).
With `Cc1nccc(COC(=O)N2C[C@@H]3[C@@H](CNC(=O)c4ccc5[nH]nnc5c4)[C@@H]3C2)n1` the remaining binding was 95% (cell-free assay, competition with immobilised ligand; 1 µM).
The remaining binding of `FC(F)(F)Oc1cccc(-c2cnc3ccc(-c4ccncc4)nn23)c1` is reported as 8.9% (cell-free assay, competition with immobilised ligand; 5 µM).
`C[C@H](c1cccc(C#N)c1)n1cc(Cl)cc(C(N)=O)c1=N` gave a remaining binding of 88% (cell-free assay, competition with immobilised ligand; 1 µM).
`F[C@@H]1CCN(c2nccc(-c3cnn4ncccc34)n2)C1` has a remaining binding of 80% (binding; 1 µM).
With `Cc1nc(N2CC[C@@H](O)C2)ncc1-c1cc(C(F)(F)F)cc2[nH]ncc12` the remaining binding was 80% (cell-free assay, competition with immobilised ligand; 1 µM).
For `Cc1cnn2ncc(-c3ccnc(N(C)C)n3)c2c1`, the remaining binding was 100% (binding; 1 µM).
`O=C(NCCCC1CCCCC1)c1ccc(CNC(=O)c2cnn(-c3ccccc3)c2C(F)(F)F)cc1` gave a remaining binding of 100% (cell-free assay, competition with immobilised ligand; 0.1 µM).
For `N[C@H]1CCN(c2nccc(-c3cnn4ncccc34)n2)C1`, the remaining binding was 85% (binding; 1 µM).
